From PubChem BioAssay
pPAFAH inh = pPAFAH (human) enzyme inhibition; inhibition, % at 3.39 µM; 1.5% of 330,000 active; AID 463082; recombinant pPAFAH, FP-rhodamine probe fluorescence polarization;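 active = inhibition above the mean inhibition across the screen plus 3 SD, cut at about 25% in these data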;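 note: inhibitors block binding of the rhodamine activity-based probe so polarization drops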
Target sequence (Q13093 whole entry, looked up): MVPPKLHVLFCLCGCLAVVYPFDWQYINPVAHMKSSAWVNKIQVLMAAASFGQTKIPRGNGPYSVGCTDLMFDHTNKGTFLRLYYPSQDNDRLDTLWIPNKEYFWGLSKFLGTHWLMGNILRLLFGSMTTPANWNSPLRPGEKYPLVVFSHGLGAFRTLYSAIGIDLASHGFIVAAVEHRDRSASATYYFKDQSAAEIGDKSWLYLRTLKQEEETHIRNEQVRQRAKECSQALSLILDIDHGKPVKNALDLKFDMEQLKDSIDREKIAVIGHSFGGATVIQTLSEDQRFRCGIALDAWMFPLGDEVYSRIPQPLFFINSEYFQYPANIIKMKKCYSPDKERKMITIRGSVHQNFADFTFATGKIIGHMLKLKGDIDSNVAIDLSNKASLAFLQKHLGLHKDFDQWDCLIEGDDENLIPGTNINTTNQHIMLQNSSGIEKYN
IMP-1 inhibitor = blocks Pseudomonas aeruginosa IMP-1 metallo-beta-lactamase | purified IMP-1, nitrocefin hydrolysis, epi-absorbance fluorescence | inhibition, % at 5.6 µM | 0.45% of 290,000 active | AID 1556;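 active = inhibition above the mean plus 3 SD of all compounds in the same screening run, cut at about 4.5% in these data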
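System: Purified IMP-1 | Read-out basis: Percent enzyme inhibition | Controls: IMP-1 with DMSO as 0%, enzyme-free DMSO as 100% | Replicates: One well per compound | Doses: 5.6 µM nominal single concentration | Detection: Epi-absorbance fluorescence, 480 nm excitation, 530 nm emission | Incubation: 25 °C, 15 min preincubation, 25 min reaction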
PAFAH2 FP inh = PAFAH2 (human) inhibition; recombinant PAFAH2, FP-rhodamine activity probe, fluorescence polarization; inhibition, % at 3.39 µM; AID 492956; 0.99% of 340,000 active; Q99487;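 active = inhibition above the mean over all tested compounds plus 3 SD, cut at about 30% in these data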;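 note: inhibitors block probe labeling of enzyme so polarization drops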
PAFAH1B3 inh = blocks human PAF acetylhydrolase 1B catalytic subunit 3; inhibition, % at 3.39 µM; recombinant PAFAH1B3, FP-rhodamine probe, fluorescence polarization; 0.28% of 340,000 active;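 active = inhibition above the screen-wide average of all tested compounds plus 3 SD, cut at about 25% in these data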
VIM-2 inh = blocks Pseudomonas aeruginosa VIM-2 metallo-beta-lactamase; purified VIM-2, nitrocefin hydrolysis, epi-absorbance fluorescence; inhibition, % at 5.6 µM; 0.89% of 290,000 active; AID 1527;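 active = inhibition above the mean of all tested compounds plus 3 SD, cutoff set per screening run, cut at about 7.5% in these data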;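 note: red hydrolysis product quenches plate fluorescence so inhibitors raise well fluorescence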
PAFAH1B2 inh = PAFAH1B2 (human) inhibition; recombinant PAFAH1B2, FP-rhodamine activity probe, fluorescence polarization; P68402; inhibition, % at 3.39 µM; AID 492953; 1.2% of 340,000 active;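 active = inhibition above the mean of all tested compounds plus 3 SD, cut at about 24% in these data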
Target sequence (P68402 whole entry, looked up): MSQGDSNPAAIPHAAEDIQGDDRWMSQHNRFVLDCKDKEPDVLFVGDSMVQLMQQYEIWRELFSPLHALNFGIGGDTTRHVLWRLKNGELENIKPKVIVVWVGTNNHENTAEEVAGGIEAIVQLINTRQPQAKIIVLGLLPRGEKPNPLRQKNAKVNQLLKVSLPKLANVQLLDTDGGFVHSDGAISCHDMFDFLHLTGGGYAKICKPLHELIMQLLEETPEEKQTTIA
Hits are given with their value. Rows were chosen to be rich in hits. Some 3.6% of all compounds tested hit in one or more screens of this group.

Results for COc1ccc(N2CCN(S(=O)(=O)CCNC(=O)c3ccc(Br)o3)CC2)cc1 ?
pPAFAH inh: inactive; IMP-1 inhibitor: inactive; PAFAH2 FP inh: inactive; PAFAH1B3 inh: inactive; VIM-2 inh: inactive; PAFAH1B2 inh: inactive

What do the screens show for `Cn1c(=O)c(NC2CCCCC2)c2c3c(cccc31)C(=O)c1ccccc1-2`?
IMP-1 inhibitor: 5.9; PAFAH2 FP inh: inactive; PAFAH1B3 inh: inactive; VIM-2 inh: inactive; PAFAH1B2 inh: inactive

How did COc1ccc(-n2cc(-c3ccccc3)c3c(NCCOCCO)ncnc32)cc1 do in these assays?
pPAFAH inh: 28.2; IMP-1 inhibitor: inactive; PAFAH2 FP inh: inactive; PAFAH1B3 inh: inactive; VIM-2 inh: inactive; PAFAH1B2 inh: inactive

Results for Cc1cccc(/C(N)=N/OC(=O)Cc2cccc3ccccc23)c1 ?
pPAFAH inh: inactive; IMP-1 inhibitor: inactive; PAFAH2 FP inh: inactive; PAFAH1B3 inh: inactive; VIM-2 inh: inactive; PAFAH1B2 inh: inactive

How did O=C(NC(=S)NCc1ccccc1Cl)c1cccs1 do in these assays?
pPAFAH inh: 27; PAFAH2 FP inh: inactive; PAFAH1B3 inh: inactive; PAFAH1B2 inh: inactive

How did CCN(CC)CCOCCn1c(C)ccc1C do in these assays?
PAFAH2 FP inh: inactive; PAFAH1B3 inh: inactive; PAFAH1B2 inh: inactive

What do the screens show for `COc1ccccc1NC(=O)C(=O)NNS(=O)(=O)c1ccc2ccccc2c1`?
pPAFAH inh: inactive; IMP-1 inhibitor: inactive; PAFAH2 FP inh: inactive; PAFAH1B3 inh: inactive; VIM-2 inh: inactive; PAFAH1B2 inh: 33.7

How did CC(C)(C)OC(=O)NCCCC1=CC2=CC(=O)C(C)(O)C(=O)C2=CO1 (configuration not stated) do in these assays?
pPAFAH inh: 32.2

Results for Cc1ccc(OCCC(=O)OCC(=O)Nc2cc(C)cc(C)c2)cc1 ?
pPAFAH inh: inactive; IMP-1 inhibitor: inactive; PAFAH2 FP inh: inactive; PAFAH1B3 inh: inactive; VIM-2 inh: inactive; PAFAH1B2 inh: inactive

Results for Cc1ccc(S(=O)(=O)NCCCNS(=O)(=O)c2ccc(C)cc2)cc1 ?
pPAFAH inh: 26; PAFAH2 FP inh: inactive; PAFAH1B3 inh: inactive; PAFAH1B2 inh: inactive

How did Cc1ccc(S(=O)(=O)N2C[C@@H]3CCCC[C@@H]3[C@@H](C)[C@H]2CC(=O)c2ccccc2)cc1 do in these assays?
pPAFAH inh: inactive; PAFAH2 FP inh: inactive; PAFAH1B3 inh: inactive; PAFAH1B2 inh: inactive

How did COc1ccc(C(=O)N(CCc2ccccc2)Cc2ccccc2)cc1S(=O)(=O)N1CCOCC1 do in these assays?
pPAFAH inh: 27; PAFAH2 FP inh: inactive; PAFAH1B3 inh: inactive; PAFAH1B2 inh: inactive

What do the screens show for `Cc1cc(-c2n[nH]c(=S)n2CC(C)C)cs1`?
pPAFAH inh: inactive; IMP-1 inhibitor: inactive; PAFAH2 FP inh: inactive; PAFAH1B3 inh: inactive; VIM-2 inh: 8.6; PAFAH1B2 inh: inactive

Results for CNC(=O)c1ccc(-c2sc3nc(N4CCOCC4)c4c(c3c2N)CCCC4)o1 ?
pPAFAH inh: 27; IMP-1 inhibitor: inactive; PAFAH2 FP inh: inactive; PAFAH1B3 inh: inactive; VIM-2 inh: inactive; PAFAH1B2 inh: inactive

Results for CN(CC(=O)Nc1ccc(F)cc1)C(=O)c1cccc(NS(=O)(=O)c2ccccc2)c1 ?
pPAFAH inh: 29; PAFAH2 FP inh: inactive; PAFAH1B3 inh: inactive; PAFAH1B2 inh: inactive

How did CCN1CCN(C(=O)c2cc3c(-c4ccc(Cl)cc4)nn(C)c3s2)CC1 do in these assays?
pPAFAH inh: inactive; IMP-1 inhibitor: inactive; PAFAH2 FP inh: inactive; PAFAH1B3 inh: inactive; VIM-2 inh: 11; PAFAH1B2 inh: inactive

What do the screens show for `OC(c1ccccc1)(c1ccc(F)cc1)C(c1ccccc1)N1CCOCC1` (configuration not stated)?
pPAFAH inh: inactive; IMP-1 inhibitor: inactive; PAFAH2 FP inh: inactive; PAFAH1B3 inh: inactive; VIM-2 inh: inactive; PAFAH1B2 inh: 33.0

What do the screens show for `O=C(O)c1ccccc1NS(=O)(=O)c1ccc(NN=Cc2ccccc2F)c([N+](=O)[O-])c1`?
pPAFAH inh: 51.1; PAFAH2 FP inh: inactive; PAFAH1B3 inh: inactive; PAFAH1B2 inh: inactive

Results for O=C(O)c1ncn(Cc2ccc(Br)cc2)c1C(=O)O ?
pPAFAH inh: inactive; IMP-1 inhibitor: inactive; PAFAH2 FP inh: inactive; PAFAH1B3 inh: inactive; VIM-2 inh: inactive; PAFAH1B2 inh: 24.9

What do the screens show for `Cc1cc(OC(C)C(=O)Nc2ccncc2)ccc1Cl` (configuration not stated)?
pPAFAH inh: inactive; IMP-1 inhibitor: inactive; PAFAH2 FP inh: inactive; PAFAH1B3 inh: inactive; VIM-2 inh: inactive; PAFAH1B2 inh: inactive

How did Cc1cc(OCCn2nc(C(=O)O)c3ccccc3c2=O)ccc1C(C)C do in these assays?
IMP-1 inhibitor: inactive; PAFAH2 FP inh: inactive; PAFAH1B3 inh: inactive; VIM-2 inh: inactive; PAFAH1B2 inh: inactive

What do the screens show for `Cc1cc2c(cc1S(=O)(=O)NCC(C)c1ccccc1)n(C)c(=O)c(=O)n2C` (configuration not stated)?
pPAFAH inh: inactive; IMP-1 inhibitor: inactive; PAFAH2 FP inh: inactive; PAFAH1B3 inh: inactive; VIM-2 inh: inactive; PAFAH1B2 inh: 25.5

What do the screens show for `O=C(COC(=O)CNC(=O)c1ccc(F)cc1)Nc1cccc(S(=O)(=O)N2CCCC2)c1`?
pPAFAH inh: inactive; IMP-1 inhibitor: inactive; PAFAH2 FP inh: inactive; PAFAH1B3 inh: inactive; VIM-2 inh: inactive; PAFAH1B2 inh: inactive

How did N#Cc1c(-c2cccc(F)c2)cc(-c2ccccc2)nc1Br do in these assays?
pPAFAH inh: inactive; IMP-1 inhibitor: inactive; PAFAH2 FP inh: inactive; PAFAH1B3 inh: inactive; VIM-2 inh: inactive; PAFAH1B2 inh: inactive

Results for CC(C)c1ccc(NC(=O)COC(=O)/C=C/c2cccc([N+](=O)[O-])c2)cc1 ?
pPAFAH inh: inactive; IMP-1 inhibitor: inactive; PAFAH2 FP inh: inactive; PAFAH1B3 inh: inactive; VIM-2 inh: inactive; PAFAH1B2 inh: inactive

What do the screens show for `CC(C)NC(=O)N(C)C[C@H]1Oc2ccc(NC(=O)c3ccncc3)cc2C(=O)N([C@H](C)CO)C[C@@H]1C`?
pPAFAH inh: inactive; PAFAH2 FP inh: inactive; PAFAH1B3 inh: inactive; PAFAH1B2 inh: inactive

How did Cc1cnc(C(=O)OCC(=O)Nc2ccc(Cl)cn2)cn1 do in these assays?
pPAFAH inh: inactive; PAFAH2 FP inh: inactive; PAFAH1B3 inh: inactive; PAFAH1B2 inh: inactive

What do the screens show for `CCOc1ccc(NC(=O)CN(C)C(=O)c2ccc3c(c2)S(=O)(=O)N=C2CCCCCN23)cc1OCC`?
PAFAH2 FP inh: inactive; PAFAH1B3 inh: inactive; PAFAH1B2 inh: inactive

What do the screens show for `CCc1ccc(NC(=O)CS(=O)CC(=O)Nc2ccc(N3CCOCC3)cc2)cc1` (configuration not stated)?
pPAFAH inh: inactive; IMP-1 inhibitor: 36; PAFAH2 FP inh: inactive; PAFAH1B3 inh: inactive; VIM-2 inh: inactive; PAFAH1B2 inh: inactive

Results for O=C(O)c1cccc(Nc2nc(-c3cc4ccccc4oc3=O)cs2)c1 ?
IMP-1 inhibitor: 6.2; PAFAH2 FP inh: inactive; PAFAH1B3 inh: inactive; VIM-2 inh: inactive; PAFAH1B2 inh: inactive
